Results reported in ChEMBL document CHEMBL4715736, “Identification of anticancer agents based on the thieno[2,3-b]pyridine and 1H-pyrazole molecular scaffolds” (2016).

Tested on: SR
Experiment: Growth inhibition of human SR cells assessed as cell growth at 0.01 uM incubated for 48 hrs by sulforhodamine B assay relative to control
Format: functional
Settings: read-out: Activity

How did the growth at 0.01 µM turn out when CCc1cccc(C)c1NC(=O)c1sc2nc3c(cc2c1N)C(=O)CCC3 was run?
The growth at 0.01 µM was 96%.

Tested on: HOP-92
Experiment: Growth inhibition of human HOP-92 cells assessed as cell growth at 0.01 uM incubated for 48 hrs by sulforhodamine B assay relative to control
Format: functional
Settings: read-out: Activity

How did the growth at 0.01 µM turn out when CCc1cccc(C)c1NC(=O)c1sc2nc3c(cc2c1N)C(=O)CCC3 was run?
The growth at 0.01 µM was 82%.

Tested on: NCI-H23
Experiment: Growth inhibition of human NCI-H23 cells assessed as cell growth at 0.01 uM incubated for 48 hrs by sulforhodamine B assay relative to control
Format: functional
Settings: read-out: Activity

CCc1cccc(C)c1NC(=O)c1sc2nc3c(cc2c1N)C(=O)CCC3 was tested. Which growth at 0.01 µM did it give?
The growth at 0.01 µM was 99%.

Tested on: HCT-116
Experiment: Growth inhibition of human HCT-116 cells assessed as cell growth at 0.01 uM incubated for 48 hrs by sulforhodamine B assay relative to control
Format: functional
Settings: read-out: Activity

How did the growth at 0.01 µM turn out when CCc1cccc(C)c1NC(=O)c1sc2nc3c(cc2c1N)C(=O)CCC3 was run?
The growth at 0.01 µM was 92%.

Tested on: A498
Experiment: Growth inhibition of human A498 cells assessed as cell growth at 0.01 uM incubated for 48 hrs by sulforhodamine B assay relative to control
Format: functional
Settings: read-out: Activity
How it was run: (§1)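 NCI Developmental Therapeutics Program NCI60 panel. Compounds that were active in the 10 µM one-dose screen went on to dose–response testing. Growth at each concentration is expressed relative to untreated control (100%). GI50 (concentration giving 50% of maximal inhibition of proliferation) and TGI (concentration giving total growth inhibition) were derived from the curves.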

With CCc1cccc(C)c1NC(=O)c1sc2nc3c(cc2c1N)C(=O)CCC3 as the molecule, how does the growth at 0.01 µM read?
The growth at 0.01 µM was 80%.

Tested on: SR
Experiment: Growth inhibition of human SR cells assessed as cell growth at 0.1 uM incubated for 48 hrs by sulforhodamine B assay relative to control
Format: functional
Settings: read-out: Activity

With CCc1cccc(C)c1NC(=O)c1sc2nc3c(cc2c1N)C(=O)CCC3 as the molecule, how does the growth at 0.1 µM read?
Its growth at 0.1 µM is 101%.

Tested on: OVCAR-5
Experiment: Growth inhibition of human OVCAR-5 cells assessed as cell growth at 0.1 uM incubated for 48 hrs by sulforhodamine B assay relative to control
Format: functional
Settings: read-out: Activity

For CCc1cccc(C)c1NC(=O)c1sc2nc3c(cc2c1N)C(=O)CCC3, which growth at 0.1 µM is on record?
The growth at 0.1 µM was 88%.

Tested on: UO-31
Experiment: Growth inhibition of human UO-31 cells assessed as cell growth at 0.1 uM incubated for 48 hrs by sulforhodamine B assay relative to control
Format: functional
Settings: read-out: Activity

How did the growth at 0.1 µM turn out when CCc1cccc(C)c1NC(=O)c1sc2nc3c(cc2c1N)C(=O)CCC3 was run?
Its growth at 0.1 µM is 82%.

Tested on: A549
Experiment: Growth inhibition of human A549/ATCC cells assessed as cell growth at 1 uM incubated for 48 hrs by sulforhodamine B assay relative to control
Format: functional
Settings: read-out: Activity
How it was run: as §1

CCc1cccc(C)c1NC(=O)c1sc2nc3c(cc2c1N)C(=O)CCC3 was tested. Which growth at 1 µM did it give?
The growth at 1 µM was 37%.

Tested on: NCI-H23
Experiment: Growth inhibition of human NCI-H23 cells assessed as cell growth at 1 uM incubated for 48 hrs by sulforhodamine B assay relative to control
Format: functional
Settings: read-out: Activity

With CCc1cccc(C)c1NC(=O)c1sc2nc3c(cc2c1N)C(=O)CCC3 as the molecule, how does the growth at 1 µM read?
The growth at 1 µM was 42%.

Tested on: NCI-H322M
Experiment: Growth inhibition of human NCI-H322M cells assessed as cell growth at 1 uM incubated for 48 hrs by sulforhodamine B assay relative to control
Format: functional
Settings: read-out: Activity

With CCc1cccc(C)c1NC(=O)c1sc2nc3c(cc2c1N)C(=O)CCC3 as the molecule, how does the growth at 1 µM read?
Its growth at 1 µM is 42%.

Tested on: NCI-H460
Experiment: Growth inhibition of human NCI-H460 cells assessed as cell growth at 1 uM incubated for 48 hrs by sulforhodamine B assay relative to control
Format: functional
Settings: read-out: Activity

How did the growth at 1 µM turn out when CCc1cccc(C)c1NC(=O)c1sc2nc3c(cc2c1N)C(=O)CCC3 was run?
The growth at 1 µM was 9%.

Tested on: 786-0
Experiment: Growth inhibition of human 786-0 cells assessed as cell growth at 1 uM incubated for 48 hrs by sulforhodamine B assay relative to control
Format: functional
Settings: read-out: Activity
How it was run: as §1

Which growth at 1 µM does the source give for CCc1cccc(C)c1NC(=O)c1sc2nc3c(cc2c1N)C(=O)CCC3 here?
Its growth at 1 µM is 36%.

Tested on: CAKI-1
Experiment: Growth inhibition of human CAKI-1 cells assessed as cell growth at 1 uM incubated for 48 hrs by sulforhodamine B assay relative to control
Format: functional
Settings: read-out: Activity
How it was run: as §1

With CCc1cccc(C)c1NC(=O)c1sc2nc3c(cc2c1N)C(=O)CCC3 as the molecule, how does the growth at 1 µM read?
Its growth at 1 µM is 31%.

Tested on: PC-3
Experiment: Growth inhibition of human PC-3 cells assessed as cell growth at 1 uM incubated for 48 hrs by sulforhodamine B assay relative to control
Format: functional
Settings: read-out: Activity

With CCc1cccc(C)c1NC(=O)c1sc2nc3c(cc2c1N)C(=O)CCC3 as the molecule, how does the growth at 1 µM read?
Its growth at 1 µM is 31%.

Tested on: CCRF-CEM
Experiment: Growth inhibition of human CCRF-CEM cells assessed as cell growth at 100 uM incubated for 48 hrs by sulforhodamine B assay relative to control
Format: functional
Settings: read-out: Activity
How it was run: as §1

With CCc1cccc(C)c1NC(=O)c1sc2nc3c(cc2c1N)C(=O)CCC3 as the molecule, how does the growth at 100 µM read?
Its growth at 100 µM is -11%.

Tested on: NCI-H23
Experiment: Growth inhibition of human NCI-H23 cells assessed as cell growth at 100 uM incubated for 48 hrs by sulforhodamine B assay relative to control
Format: functional
Settings: read-out: Activity

For CCc1cccc(C)c1NC(=O)c1sc2nc3c(cc2c1N)C(=O)CCC3, which growth at 100 µM is on record?
The growth at 100 µM was 14%.

Tested on: NCI-H322M
Experiment: Growth inhibition of human NCI-H322M cells assessed as cell growth at 100 uM incubated for 48 hrs by sulforhodamine B assay relative to control
Format: functional
Settings: read-out: Activity

With CCc1cccc(C)c1NC(=O)c1sc2nc3c(cc2c1N)C(=O)CCC3 as the molecule, how does the growth at 100 µM read?
Its growth at 100 µM is 21%.

Tested on: SNB-75
Experiment: Growth inhibition of human SNB-75 cells assessed as cell growth at 100 uM incubated for 48 hrs by sulforhodamine B assay relative to control
Format: functional
Settings: read-out: Activity

CCc1cccc(C)c1NC(=O)c1sc2nc3c(cc2c1N)C(=O)CCC3 was tested. Which growth at 100 µM did it give?
Its growth at 100 µM is 29%.

Tested on: UACC-257
Experiment: Growth inhibition of human UACC-257 cells assessed as cell growth at 100 uM incubated for 48 hrs by sulforhodamine B assay relative to control
Format: functional
Settings: read-out: Activity

With CCc1cccc(C)c1NC(=O)c1sc2nc3c(cc2c1N)C(=O)CCC3 as the molecule, how does the growth at 100 µM read?
The growth at 100 µM was -13%.

Tested on: UACC-62
Experiment: Growth inhibition of human UACC-62 cells assessed as cell growth at 100 uM incubated for 48 hrs by sulforhodamine B assay relative to control
Format: functional
Settings: read-out: Activity

For CCc1cccc(C)c1NC(=O)c1sc2nc3c(cc2c1N)C(=O)CCC3, which growth at 100 µM is on record?
The growth at 100 µM was 14%.

Tested on: MDA-MB-468
Experiment: Growth inhibition of human MDA-MB-468 cells assessed as cell growth at 100 uM incubated for 48 hrs by sulforhodamine B assay relative to control
Format: functional
Settings: read-out: Activity

CCc1cccc(C)c1NC(=O)c1sc2nc3c(cc2c1N)C(=O)CCC3 was tested. Which growth at 100 µM did it give?
The growth at 100 µM was -18%.

Tested on: HOP-62
Experiment: Growth inhibition of human HOP-62 cells incubated for 48 hrs by sulforhodamine B assay
Format: functional
Settings: not given
How it was run: (§2)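 NCI60 panel at the NCI Developmental Therapeutics Program. Only compounds active in the 10 µM screen went to dose-response testing. GI50, the concentration giving 50% of maximal inhibition of proliferation, and TGI, the concentration giving total growth inhibition, were derived from the dose-response curves.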

Which GI50 does the source give for CCc1cccc(C)c1NC(=O)c1sc2nc3c(cc2c1N)C(=O)CCC3 here?
Its GI50 is 0.679 µM.

What about the LC50 of the same molecule?
Its LC50 is over 100 µM.

What about the TGI of the same molecule?
The TGI was over 100 µM.

Tested on: NCI-H322M
Experiment: Growth inhibition of human NCI-H322M cells incubated for 48 hrs by sulforhodamine B assay
Format: functional
Settings: not given
How it was run: as §2

For CCc1cccc(C)c1NC(=O)c1sc2nc3c(cc2c1N)C(=O)CCC3, which TGI is on record?
The TGI was over 100 µM.

Same assay, conditions: read-out: LC50 (the source's name)

How did the CC50 turn out when CCc1cccc(C)c1NC(=O)c1sc2nc3c(cc2c1N)C(=O)CCC3 was run?
The CC50 was over 100 µM.

Tested on: KM12
Experiment: Growth inhibition of human KM12 cells incubated for 48 hrs by sulforhodamine B assay
Format: functional
Settings: not given
How it was run: as §2

CCc1cccc(C)c1NC(=O)c1sc2nc3c(cc2c1N)C(=O)CCC3 was tested. Which GI50 did it give?
Its GI50 is 0.413 µM.

And the LC50?
Its LC50 is over 100 µM.

What about the TGI of the same molecule?
The TGI was over 100 µM.

Tested on: SF-295
Experiment: Growth inhibition of human SF-295 cells incubated for 48 hrs by sulforhodamine B assay
Format: functional
Settings: not given
How it was run: (§3)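 NCI DTP 60-line human tumour panel. Dose-response curves were run only for ligands active in the initial 10 µM screen. GI50 (concentration giving 50% of maximal inhibition of proliferation) and TGI (concentration giving total growth inhibition) were derived from these curves.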

Which results are given for CCc1cccc(C)c1NC(=O)c1sc2nc3c(cc2c1N)C(=O)CCC3?
GI50: 0.276 µM; LC50 (concentration killing 50% of cells): > 100 µM; TGI: > 100 µM

Tested on: LOX IMVI
Experiment: Growth inhibition of human LOX IMVI cells incubated for 48 hrs by sulforhodamine B assay
Format: functional
Settings: not given
How it was run: as §2

With CCc1cccc(C)c1NC(=O)c1sc2nc3c(cc2c1N)C(=O)CCC3 as the molecule, how does the GI50 read?
Its GI50 is 0.724 µM.

And the LC50?
Its LC50 is over 100 µM.

And the TGI?
The TGI was over 100 µM.

Tested on: UACC-257
Experiment: Growth inhibition of human UACC-257 cells incubated for 48 hrs by sulforhodamine B assay
Format: functional
Settings: not given
How it was run: as §3

CCc1cccc(C)c1NC(=O)c1sc2nc3c(cc2c1N)C(=O)CCC3 was tested. Which GI50 did it give?
Its GI50 is 0.185 µM.

What about the LC50 (concentration killing 50% of cells) of the same molecule?
Its LC50 (concentration killing 50% of cells) is over 100 µM.

What about the TGI of the same molecule?
The TGI was 62.3 µM.

Tested on: SN12C
Experiment: Growth inhibition of human SN12C cells incubated for 48 hrs by sulforhodamine B assay
Format: functional
Settings: not given
How it was run: as §3

Which GI50 does the source give for CCc1cccc(C)c1NC(=O)c1sc2nc3c(cc2c1N)C(=O)CCC3 here?
The GI50 was 0.0104 µM.

What about the TGI of the same molecule?
Its TGI is over 100 µM.

Same assay, conditions: read-out: LC50 (the source's name)

With CCc1cccc(C)c1NC(=O)c1sc2nc3c(cc2c1N)C(=O)CCC3 as the molecule, how does the CC50 read?
Its CC50 is over 100 µM.

Tested on: MDA-MB-231
Experiment: Growth inhibition of human MDA-MB-231 cells incubated for 48 hrs by sulforhodamine B assay
Format: functional
Settings: not given
How it was run: as §2

For CCc1cccc(C)c1NC(=O)c1sc2nc3c(cc2c1N)C(=O)CCC3, which GI50 is on record?
The GI50 was 1.04 µM.

And the TGI?
The TGI was over 100 µM.

Same assay, conditions: read-out: LC50 (the source's name)

CCc1cccc(C)c1NC(=O)c1sc2nc3c(cc2c1N)C(=O)CCC3 was tested. Which CC50 did it give?
The CC50 was over 100 µM.

Tested on: Hs-578T
Experiment: Growth inhibition of human Hs-578T cells incubated for 48 hrs by sulforhodamine B assay
Format: functional
Settings: not given
How it was run: as §2

How did the TGI turn out when CCc1cccc(C)c1NC(=O)c1sc2nc3c(cc2c1N)C(=O)CCC3 was run?
The TGI was over 100 µM.

Same assay, conditions: read-out: LC50 (the source's name)

With CCc1cccc(C)c1NC(=O)c1sc2nc3c(cc2c1N)C(=O)CCC3 as the molecule, how does the CC50 read?
Its CC50 is over 100 µM.
